Laboratory results published in ChEMBL document CHEMBL1142462, “Synthesis and in vitro biological evaluation of ring B abeo-sterols as novel inhibitors of Mycobacterium tuberculosis” (Bioorg Med Chem Lett, 2008).
Converted amounts (≈) assume the structure as drawn.

Tests used:
[1] = tested on: Mycobacterium tuberculosis; assay: Antimycobacterial activity against Mycobacterium tuberculosis H37Rv by microplate alamar blue assay; type: functional
Vero = assay: Cytotoxicity against african green monkey Vero cells; type: cell-based; details: Chlorocebus sabaeus
Method in brief: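 Cytotoxicity tested on VERO cells (ATCC CCL-81) in parallel with the MIC work. Read-out is IC50 in μg/mL.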

[2] = tested on: Mycobacterium tuberculosis; assay: Antimycobacterial activity against Mycobacterium tuberculosis H37Rv at 64 ug/mL by microplate alamar blue assay; type: functional
[3] = tested on: Mycobacterium tuberculosis; assay: Antimycobacterial activity against Mycobacterium tuberculosis H37Rv at 32 ug/mL by microplate alamar blue assay; type: functional
[4] = tested on: Mycobacterium tuberculosis; assay: Antimycobacterial activity against Mycobacterium tuberculosis H37Rv at 16 ug/mL by microplate alamar blue assay; type: functional
[5] = Selectivity index, ratio of IC50 for against african green monkey VERO cells to MIC for Mycobacterium tuberculosis H37Rv; type: functional
[6] = tested on: Mycobacterium tuberculosis; assay: Antimycobacterial activity against Mycobacterium tuberculosis H37Rv at 128 ug/mL by microplate alamar blue assay; type: functional
[7] = tested on: Mycobacterium tuberculosis; assay: Antimycobacterial activity against Mycobacterium tuberculosis H37Rv at 8 ug/mL by microplate alamar blue assay; type: functional
[8] = tested on: Mycobacterium tuberculosis; assay: Antimycobacterial activity against Mycobacterium tuberculosis H37Rv at 4 ug/mL by microplate alamar blue assay; type: functional
[9] = tested on: Mycobacterium tuberculosis; assay: Antimycobacterial activity against Mycobacterium tuberculosis H37Rv at 2 ug/mL by microplate alamar blue assay; type: functional

Compound	MIC [1] [µg/mL]	IC50 (Vero) [µg/mL]	inhibition at 64 µg/mL [2] [%]	inhibition at 32 µg/mL [3] [%]	inhibition at 16 µg/mL [4] [%]	Selectivity Index [5]	inhibition at 128 µg/mL [6] [%]	inhibition at 8 µg/mL [7] [%]	inhibition at 4 µg/mL [8] [%]	inhibition at 2 µg/mL [9] [%]
C=C(CC[C@@H](C)[C@H]1CC[C@H]2[C@@H]3CC=C4C[C@@H](O)CC[C@]4(C)[C@H]3CC[C@]12C)C(C)C	120 (≈ 301 µM)	> 128	40	43	33					
CC[C@@H](CC[C@@H](C)[C@H]1CC[C@H]2[C@@H]3C(C=O)=C4C[C@@H](O)CC[C@]4(C)[C@H]3CC[C@]12C)C(C)C	3.8 (≈ 8.86 µM)	26.6 (≈ 62 µM)	99	99	98	7	99	99	97	29
CC(C)C(=O)CC[C@@H](C)[C@H]1CC[C@H]2[C@@H]3C(C=O)=C4C[C@@H](O)CC[C@]4(C)[C@H]3CC[C@]12C	13.6 (≈ 32.8 µM)	43.8 (≈ 106 µM)	100	96	92	3.2	99	83	67	52
CC(C)CCC[C@@H](C)[C@H]1CC[C@H]2[C@@H]3C(C=O)=C4C[C@@H](O)CC[C@]4(C)[C@H]3CC[C@]12C	15 (≈ 37.4 µM)	> 128	99	99	96	>9	99	51	34	10
CC(C)[C@@H](C)[C@]1(C)C[C@@H]1[C@@H](C)[C@H]1CC[C@H]2[C@@H]3C(C=O)=C4C[C@@H](O)CC[C@]4(C)[C@H]3CC[C@]12C	12.7 (≈ 28.8 µM)	54.7 (≈ 124 µM)	99	98	96	4.3	99	81	33	17
CC(C)[C@@H](C)CC[C@@H](C)[C@H]1CC[C@H]2[C@@H]3CC=C4C[C@@H](O)CC[C@]4(C)[C@H]3CC[C@]12C	> 128	> 128	41	31	21		58	23	14	15
CC(C)[C@@H](C)CC[C@@H](C)[C@H]1CC[C@H]2[C@@H]3C(C=O)=C4C[C@@H](O)CC[C@]4(C)[C@H]3CC[C@]12C	3.9 (≈ 9.4 µM)	42.3 (≈ 102 µM)	100	99	99	10.8	99	97	94	39
CC(C)[C@@H](C)[C@]1(C)C[C@@H]1[C@@H](C)[C@H]1CC[C@H]2[C@@H]3CC=C4C[C@@H](O)CC[C@]4(C)[C@H]3CC[C@]12C	> 128	> 128	18	13	10		38			
CCC(CC[C@@H](C)[C@H]1CC[C@H]2[C@@H]3CC=C4C[C@@H](O)CC[C@]4(C)[C@H]3CC[C@]12C)C(C)C (single isomer, unassigned) [BETA-SITOSTEROL]	> 128	> 128	48	31	32		45	7	8	-1
CC(C)CCC[C@@H](C)[C@H]1CC[C@H]2[C@@H]3CC=C4C[C@@H](O)CC[C@]4(C)[C@H]3CC[C@]12C [CHOLESTEROL]	> 128	> 128	24	13	33		57			
C=C(CC[C@@H](C)[C@H]1CC[C@H]2[C@@H]3C(C=O)=C4C[C@@H](O)CC[C@]4(C)[C@H]3CC[C@]12C)C(C)C [PARGUESTEROL A]	7.8 (≈ 18.9 µM)	51 (≈ 124 µM)	99	99	105	6.5	99	91	69	52
CO[C@H]1/C=C/O[C@@]2(C)Oc3c(C)c(O)c4c(O)c(c(/C=N/N5CCN(C)CC5)c(O)c4c3C2=O)NC(=O)/C(C)=C\C=C\[C@H](C)[C@H](O)[C@@H](C)[C@@H](O)[C@@H](C)[C@H](OC(C)=O)[C@@H]1C [RIFAMPIN]	0.06 (≈ 0.0729 µM)		100	100	99		100	94	73	
